Results taken from ChEMBL document CHEMBL1126017, “Phenylalkyl isothiocyanate-cysteine conjugates as glutathione S-transferase stimulating agents” (J Med Chem, 1992).

Legend:
[1] = target: T1, Glutathione S-transferase Mu 1 (Mus musculus) (UniProt P10649); assay: Ratio of glutathione S-transferase activity in tested (cottonseed oil alone + compound) to that of control (cottonseed oil alone); assay type: functional
T1 sequence (whole entry): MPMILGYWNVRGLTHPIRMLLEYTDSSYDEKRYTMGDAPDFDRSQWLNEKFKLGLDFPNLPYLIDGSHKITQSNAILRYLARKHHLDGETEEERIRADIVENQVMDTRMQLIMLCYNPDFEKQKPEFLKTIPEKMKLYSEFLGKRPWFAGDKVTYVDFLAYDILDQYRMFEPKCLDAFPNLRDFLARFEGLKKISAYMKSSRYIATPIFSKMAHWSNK
Procedure, shortened: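 Ratio of cytosolic GST specific activity (CDNB substrate, 340 nm, 30 °C) in each tissue of gavaged female A/J mice to that of cottonseed oil-only controls (test/control).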

[2] = tested on: glutathione S-transferase (Mus musculus); assay: Induction of increased cytosolic glutathione S-transferase activity in lung of A/J mice treated with 3 doses of 0.04 mM compound (dissolved in 0.3 mL of cottonseed oil) for 2 days
[3] = tested on: glutathione S-transferase (Mus musculus); assay: Induction of increased cytosolic glutathione S-transferase activity in lung of A/J mice treated with 3 doses of 0.10 mM compound (dissolved in 0.3 mL of cottonseed oil) for 2 days
[4] = tested on: glutathione S-transferase (Mus musculus); assay: Induction of increased cytosolic glutathione S-transferase activity in liver of A/J mice treated with 3 doses of 0.10 mM compound (dissolved in 0.3 mL of cottonseed oil) for 2 days
[5] = tested on: glutathione S-transferase (Mus musculus); assay: Induction of increased cytosolic glutathione S-transferase activity in liver of A/J mice treated with 3 doses of 0.04 mM compound (dissolved in 0.3 mL of cottonseed oil) for 2 days
[6] = tested on: glutathione S-transferase (Mus musculus); assay: Induction of increased cytosolic glutathione S-transferase activity in bladder of A/J mice treated with 3 doses of 0.04 mM compound (dissolved in 0.3 mL of cottonseed oil) for 2 days; details: Urinary bladder
[7] = tested on: glutathione S-transferase (Mus musculus); assay: Induction of increased cytosolic glutathione S-transferase activity in forestomach of A/J mice treated with 3 doses of 0.04 mM compound (dissolved in 0.3 mL of cottonseed oil) for 2 days; details: Stomach
[8] = tested on: glutathione S-transferase (Mus musculus); assay: Induction of increased cytosolic glutathione S-transferase activity in forestomach of A/J mice treated with 3 doses of 0.10 mM compound (dissolved in 0.3 mL of cottonseed oil) for 2 days; details: Stomach
[9] = tested on: glutathione S-transferase (Mus musculus); assay: Induction of increased cytosolic glutathione S-transferase activity in large bowel mucosa of A/J mice treated with 3 doses of 0.04 mM compound (dissolved in 0.3 mL of cottonseed oil) for 2 days
[10] = tested on: glutathione S-transferase (Mus musculus); assay: Induction of increased cytosolic glutathione S-transferase activity in large bowel mucosa of A/J mice treated with 3 doses of 0.10 mM compound (dissolved in 0.3 mL of cottonseed oil) for 2 days
[11] = tested on: glutathione S-transferase (Mus musculus); assay: Induction of increased cytosolic glutathione S-transferase activity in small bowel mucosa of A/J mice treated with 3 doses of 0.04 mM compound (dissolved in 0.3 mL of cottonseed oil) for 2 days
[12] = tested on: glutathione S-transferase (Mus musculus); assay: Induction of increased cytosolic glutathione S-transferase activity in small bowel mucosa of A/J mice treated with 3 doses of 0.10 mM compound (dissolved in 0.3 mL of cottonseed oil) for 2 days

In the case of `NC(CS/C(S)=N/CCCc1ccccc1)C(=O)O` (configuration not stated), the Ratio [1] is reported as 1.11 [middle of 11 runs], the Activity (uM min-1 (mg of protein)-1) [2] is reported as 0.31 and the Activity (uM min-1 (mg of protein)-1) [3] is reported as 0.29. It also gave an Activity (uM min-1 (mg of protein)-1) [4] of 1.35, an Activity (uM min-1 (mg of protein)-1) [5] of 1.2 and an Activity (uM min-1 (mg of protein)-1) [6] of 6.16. The Activity (uM min-1 (mg of protein)-1) [7] was 0.86, the Activity (uM min-1 (mg of protein)-1) [8] was 0.92 and the Activity (uM min-1 (mg of protein)-1) [9] was 0.26. For the same compound, the Activity (uM min-1 (mg of protein)-1) [10] was 0.38, the Activity (uM min-1 (mg of protein)-1) [11] was 0.49 and the Activity (uM min-1 (mg of protein)-1) [12] was 0.69.
